According to article PMC2864154 (Biochemical pharmacology, 2010):
Read-outs that look alike come from different tables or passages of the source. One block for each compound: values may come before it.

How the values were obtained:
MIN6 cells [1] = experiment: TNF-α induced apoptosis, PI flow cytometry; assay type: cell-based, mouse; conditions: TNF-α 50 ng/ml, 24 h; for cell death (sub-G1 peak): agonist pretreatment where present
Outline: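 Cells were grown in 6-well plates, pretreated with agonist (10 μM, 30 min, kept present), and exposed to TNF-α 50 ng/ml. At 24 h after induction, cells were trypsinized, stained with PI (10 μg/ml) for 30 min, and analyzed by flow cytometry. Cell death was scored as the percentage of cells with sub-G1 DNA content.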

P2Y2 = conditions: read-out: EC50 PLC activation; P2Y2, transfected astrocytoma cells; cited from earlier work
MIN6 cells [2] = experiment: TNF-α induced apoptosis, HO342/PI nuclei staining, fluorescence microscopy; assay type: cell-based, mouse; conditions: TNF-α 50 ng/ml; for nuclei/cells double stained with HO342 and PI: agonist 10 μM where present
Outline: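 MIN6 cells were grown 48 h on coverslips, then moved to DMEM with 5% FBS. Cells were pretreated 30 min with 10 μM agonist, which stayed present, then given TNF-α 50 ng/ml (16 h per methods; legend gives staining after 24 h); PBS alone was the negative control. Staining used PI 10 μg/ml plus HO342 20 μg/ml for 10 min, viewed by fluorescence microscopy at 365 nm excitation. Condensed or fragmented blue, pink or red nuclei were scored apoptotic.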

P2Y4 = conditions: read-out: EC50 PLC activation; P2Y4, transfected astrocytoma cells; cited from earlier work
MIN6 cells [3] = experiment: Insulin secretion assay; assay type: cell-based, mouse; conditions: for EC50: read-out: EC50 insulin secretion, 1 h, n=3
Outline: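 Cells were seeded at 40,000/well and cultured 48 h in DMEM at 37°C, then preincubated 1 h in KRBB with 3.3 mM glucose and 0.3% albumin. Secretion was stimulated 1 h at 37°C in KRBB with 16.7 mM glucose (or a glucose series) ± agonist, with or without P2Y1/P2Y13 antagonists (30 μM) or a P2Y6 antagonist (10 μM). Insulin was measured by ELISA against a mouse insulin standard; n=3.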

P2Y6 = conditions: read-out: EC50 PLC activation; P2Y6, transfected astrocytoma cells; cited from earlier work
MIN6 cells [4] = experiment: Inositol phosphate; assay type: cell-based, mouse; conditions: read-out: EC50 accumulation of intracellular IP3; 30 min at 37°C, 20 mM lithium chloride, n=3
Outline: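 MIN6 cells were grown to 80% confluence with myo-[3H]-inositol (2 μCi/ml) for 48 h. They were then exposed to P2Y ligand or buffer with 20 mM LiCl for 30 min at 37°C. The reaction was stopped with cold 20 mM formic acid, and supernatants were neutralized with NH4OH. Samples went through AG1-X8 anion exchange, with total IP3 eluted by 1 M ammonium formate/0.1 M formic acid and counted by scintillation; n=3.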

P2Y1 receptor = P2Y1 receptor (Mus musculus, UniProt P49650); experiment: Competition binding against [125I]MRS2500 in MIN6 cell membranes
Sequence of P2Y1 receptor (P49650 whole entry): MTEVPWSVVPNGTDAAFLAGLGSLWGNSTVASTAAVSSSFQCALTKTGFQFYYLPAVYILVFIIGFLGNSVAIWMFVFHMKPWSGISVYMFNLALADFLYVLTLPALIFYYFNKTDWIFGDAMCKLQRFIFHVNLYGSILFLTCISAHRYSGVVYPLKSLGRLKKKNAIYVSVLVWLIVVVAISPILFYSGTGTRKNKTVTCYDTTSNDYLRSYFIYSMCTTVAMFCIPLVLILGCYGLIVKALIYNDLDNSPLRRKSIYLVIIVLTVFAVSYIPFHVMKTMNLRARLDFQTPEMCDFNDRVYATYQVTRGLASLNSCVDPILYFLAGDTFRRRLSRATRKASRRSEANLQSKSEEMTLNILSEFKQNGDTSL

mouse P2Y1 receptor = mouse P2Y1 receptor (Mus musculus, UniProt P49650); experiment: Saturation binding of [125I]MRS2500 in MIN6 cell membranes; conditions: n=3
Sequence of mouse P2Y1 receptor (P49650 whole entry): as above
Outline: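 Membranes came from MIN6 cells at 80% confluence: homogenized, cleared at 100 × g for 5 min, Polytron-homogenized in 50 mM Tris-HCl pH 7.4, and pelleted at 20,000 × g for 20 min at 4°C. They were incubated with 0.2–7.2 nM [125I]MRS2500 in 50 mM Tris, MgCl2, pH 7.4, for 60 min at 4°C. Nonspecific binding used 10 μM unlabelled ligand. Bound ligand was collected on GF/B filters; Bmax was expressed per mg protein (BCA) and KD from saturation/Scatchard analysis; n=3.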

[5] = against [125I]MRS2500, MIN6 cell membranes, mean ± s.e.m. of three experiments

Compound: O=c1ccn([C@@H]2O[C@H](COP(=O)(O)OP(=O)(O)OP(=O)(O)OC[C@@H]3O[C@@H](n4ccc(=O)[nH]c4=O)C(O)[C@@H]3O)[C@H](O)C2O)c(=O)[nH]1 (stereo partly drawn) [Up3U, P^1,P^4-di(uridine 5′-)triphosphate]
- reduction of cell death compared to TNF-α alone (MIN6 cells [1]; agonist pretreatment): significant reduction in cell death
- cell death (sub-G1 peak) (MIN6 cells [1]): 25%
- EC50 (P2Y2): 1310 ± 210 nM
- cells homogeneously stained only with HO342 (MIN6 cells [2]; agonist 10 μM): more than 80%
- cytoprotection against TNF-α induced apoptosis (microscopy) (MIN6 cells [2]; agonist 10 μM pretreatment): significant cytoprotection
- nuclei/cells double stained with HO342 and PI (MIN6 cells [2]): ~ 10%
- EC50 (P2Y4): 870 ± 110 nM
- effect on insulin secretion at low glucose (MIN6 cells [3]; 3.3 mM glucose, data not shown): did not show any significant effect
- increase in insulin secretion compared with glucose alone (MIN6 cells [3]; agonist 10 μM, 35 mM glucose): 2 fold
- EC50 (MIN6 cells [3]; 16.7 mM glucose): 30.7 ± 12.7 nM
- EC50 (P2Y6): 270 ± 70 nM
- EC50 (MIN6 cells [4]): 29 ± 7.3 nM

Compound: S=C=Nc1cccc(NC(=S)NCCCCNC(=S)Nc2cccc(N=C=S)c2)c1 [MRS2578]
- effect of antagonist on insulin secretion induced by Up3U (MIN6 cells [3]; antagonist 10 μM, Up3U 10 μM): significantly blocked

Compound: Nc1ncnc2c1ncn2[C@@H]1O[C@H](COP(=O)(O)OP(=O)(O)O)[C@@H](O)[C@H]1O [ADP]
- effect on insulin release (MIN6 cells [3]; agonist 10 μM, 16.7 mM glucose): stimulated insulin release
- concentration at which insulin secretion was maximal (MIN6 cells [3]; concentration response studies, 16.7 mM glucose): 10 µM
- Ki (P2Y1 receptor; [5]): 335 ± 3.9 nM

Compound: TNF-α
- cell death (sub-G1 peak) (MIN6 cells [1]): 54%
- nuclei/cells double stained with HO342 and PI (MIN6 cells [2]): 30-40%

Next, values leading:

- Ki (P2Y1 receptor; [5]): 2.92 ± 0.21 nM
Compound: CNc1nc(I)nc2c1ncn2[C@H]1C[C@H](OP(=O)(O)O)[C@]2(COP(=O)(O)O)C[C@H]12 [MRS2500, 2-iodo-N^6-methyl-(N)-methanocarba-2′-deoxyadenosine-3′,5′-bisphosphate]

- Ki (P2Y1 receptor): 49.8 ± 0.23 nM
Compound: CNc1ncnc2c1ncn2[C@H]1C[C@H](OP(=O)(O)O)[C@@H](COP(=O)(O)O)O1 [MRS2179, N^6-methyl-2′-deoxyadenosine-3′,5′-bisphosphate]

- Bmax (mouse P2Y1 receptor): 307±22 fmol receptor per mg protein
- Kd (mouse P2Y1 receptor; saturation binding, 60 min at 4° C): 4.74 ± 0.47 nM
Compound: CNc1nc(I)nc2c1ncn2[C@H]1C[C@H](OP(=O)(O)O)[C@]2(COP(=O)(O)O)C[C@H]12 [[^125I]MRS2500]

- Ki (P2Y1 receptor; [5]): 6.86 ± 0.12 nM
Compound: CNc1nc(Cl)nc2c1ncn2[C@H]1C[C@H](OP(=O)(O)O)[C@]2(COP(=O)(O)O)C[C@H]12 [MRS2279, 2-chloro-N^6-methyl-(N)-methanocarba-2′-deoxyadenosine-3′,5′-bisphosphate]

- EC50 (MIN6 cells [3]; 16.7 mM glucose): 25.8 ± 5.6 nM
Compound: CSc1nc(N)c2ncn(C3CC(O)C4(COP(=O)(O)OP(=O)(O)O)CC34)c2n1 (stereo not drawn) [MRS2365, (N)-methanocarba-2′-deoxy-2-methylthio-adenosine-5′-diphosphate]
